Data on 4 compounds can be found in article PMC5518655 (Acta Pharmaceutica Sinica. B, 2017).

The target in one test is DENV2 NS2B/NS3 protease (Dengue virus type 2, UniProt P14340). Kind of test: In vitro DENV2 NS2B/NS3 protease assay with fluorogenic peptide substrate. It is filed as biochemical. The conditions noted are these: for inhibition at 50 µM: read-out: inhibition at 50 µmol/L (preliminary screening). Put shortly: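 Screened at 50 µmol/L; IC50 measured only when inhibition exceeded 10%. DENV2 NS2B-NS3 (0.57 µmol/L) and test compound in DMSO, in Tris–HCl pH 8.5, preincubated 10 min at 37 °C, 200 rpm. […] added, shaken 60 min more; fluorescence read, blank-subtracted. Triplicates, 3 independent experiments, mean±SD; IC50 read graphically from log concentration vs % inhibition.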
DENV2 NS2B/NS3 protease, sequence (P14340 1476-2093 limits assumed): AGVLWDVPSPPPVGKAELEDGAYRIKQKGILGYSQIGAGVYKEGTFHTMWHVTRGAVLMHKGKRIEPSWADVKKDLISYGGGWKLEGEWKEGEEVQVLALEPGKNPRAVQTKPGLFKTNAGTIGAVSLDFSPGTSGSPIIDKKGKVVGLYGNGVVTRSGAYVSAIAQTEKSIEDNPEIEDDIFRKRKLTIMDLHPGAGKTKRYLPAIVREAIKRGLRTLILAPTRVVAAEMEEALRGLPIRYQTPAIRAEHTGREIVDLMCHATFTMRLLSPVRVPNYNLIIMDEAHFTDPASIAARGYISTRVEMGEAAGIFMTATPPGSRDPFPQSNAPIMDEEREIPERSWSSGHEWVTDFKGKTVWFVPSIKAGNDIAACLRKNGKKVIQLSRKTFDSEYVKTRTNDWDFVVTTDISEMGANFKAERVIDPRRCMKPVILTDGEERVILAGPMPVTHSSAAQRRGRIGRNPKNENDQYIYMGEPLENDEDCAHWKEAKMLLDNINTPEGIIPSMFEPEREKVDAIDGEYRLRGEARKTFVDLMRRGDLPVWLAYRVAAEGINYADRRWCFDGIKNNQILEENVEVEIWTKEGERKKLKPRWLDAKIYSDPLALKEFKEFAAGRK
DENV2 NS2B/NS3 protease, sequence (P14340 1346-1475 partner limits assumed): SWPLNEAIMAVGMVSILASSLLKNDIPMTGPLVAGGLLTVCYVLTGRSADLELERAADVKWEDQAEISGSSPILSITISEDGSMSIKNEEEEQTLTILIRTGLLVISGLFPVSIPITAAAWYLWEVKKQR

In a further test the target is DEN2 serine protease. The conditions noted are these: cited from earlier work.

SMILES strings stand for the structures. Where only a bound is given, the exact number is not on record here.

At DENV2 NS2B/NS3 protease, `COc1cc(O)c(C(=O)[C@@H]2[C@H](CC=C(C)C)C(C)=CC[C@H]2c2ccccc2)c(O)c1` [Panduratin A, panduratin A, reference compound] registered an IC50 of 57.3 ± 1.3 µM. In addition, the Ki on DEN2 serine protease is 25 µM.

Turning to `COc1ccc(C(=O)CN2CC(=Cc3ccc([N+](=O)[O-])cc3)C(=O)C(=Cc3ccc([N+](=O)[O-])cc3)C2)cc1` [Compound 4j, 1-(2-(4-Methoxyphenyl)-2-oxoethyl)-3,5-bis(4-nitrobenzylidene)piperidin-4-one], at DENV2 NS2B/NS3 protease, the half-inhibitory concentration (IC50) amounted to 16.2 ± 1.3 µM and the inhibition at 50 µM is more than 10%. In the same order, the values of `O=C1C(=Cc2ccc([N+](=O)[O-])cc2)CN(CC(=O)c2ccc(F)cc2)CC1=Cc1ccc([N+](=O)[O-])cc1` [Compound 4e, 1-(2-(4-Fluorophenyl)-2-oxoethyl)-3,5-bis(4-nitrobenzylidene)piperidin-4-one] are 15.2 ± 1.1 µM and more than 10%. `CC(C)=CC[C@@H]1C(C)=CC[C@@H](c2ccccc2)[C@@H]1C(=O)c1c(O)cc(O)cc1O` [4-hydroxypanduratin A]: the Ki on DEN2 serine protease was 21 µM.

By IC50 is commonly meant the concentration needed to halve the response being measured. Low values mean greater potency, high ones weaker potency. As a reminder, the Ki is the equilibrium dissociation constant of an inhibitor or competing ligand from its target.
